Results collected from several papers.
Pah: Phenylalanine-4-hydroxylase (Pah, Rattus norvegicus, UniProt P04176)
VHL: von Hippel-Lindau disease tumor suppressor (VHL, Homo sapiens, UniProt P40337)

The Kd of CCCN1CCN(c2ccc(-c3cncc(Cl)c3N3CCC4(CCNC4=O)CC3)cc2)CC1 is reported as 4.03 µM (Serine/threonine-protein kinase MRCK beta (CDC42BPB, Homo sapiens, UniProt Q9Y5S2); cell-free assay; lysate).
The Kd of N[C@H](Cc1ccccc1)C(=O)O is reported as 8400 µM (Pah; binding; fluorescence; pH 7.5).
CC(C)[C@H](N)c1nc2cc(-c3ccncc3F)sc2c(=O)[nH]1 gave a Kd of 0.00032 µM (Cell division cycle 7-related protein kinase (CDC7, Homo sapiens, UniProt O00311); binding; MST).
The Kd of C=C(C)[C@@H]1CC[C@]2(C)CC[C@]3(C)[C@H](CC[C@@H]4[C@@]5(C)CC[C@H](O)C(C)(C)[C@@H]5CC[C@]43C)[C@@H]12 is reported as 0.33 µM (GTPase KRas (KRAS, Homo sapiens, UniProt P01116); binding; ITC).
Cc1cc(Nc2cc3ncccc3c(N[C@@H]3C[C@H]4CC[C@@H](C3)N4CCC#N)n2)n[nH]1 has a Kd of 0.89 µM (Serine/threonine-protein kinase DCLK1 (DCLK1, Homo sapiens, UniProt O15075); binding; competition with immobilised ligand).
The Kd of NC(=O)c1ccc[n+]([C@@H]2O[C@H](COP(=O)(O)OP(=O)(O)OC[C@H]3O[C@@H](n4cnc5c(N)ncnc54)[C@H](O)[C@@H]3O)[C@@H](O)[C@H]2O)c1 is reported as 467 µM (mdh (Escherichia coli, UniProt P61889); binding; ITC).
With Cc1cnc(-c2ccc(-c3ccc(NC(=O)Nc4c(F)cc(F)cc4F)cc3F)c3c2C(=O)NC3)[nH]1 the Kd was 0.024 µM (Serine/threonine-protein kinase 24 (STK24, Homo sapiens, UniProt Q9Y6E0); binding; competition with immobilised ligand).
CC(C)C[C@H](N)C(=O)O gave a Kd of 93000 µM (Pah; binding; fluorescence; pH 7.5).
NC(=O)[C@H](NNC(=O)c1c[nH]c2ccccc12)c1ccccc1 has a Kd of 3.5 µM (GTPase KRas (KRAS, Homo sapiens, UniProt P01116, G12D); binding; MST).
Cc1cc2nc3c(=O)[nH]c(=O)nc-3n(C[C@H](O)[C@H](O)[C@H](O)COP(=O)(O)OP(=O)(O)OC[C@H]3O[C@@H](n4cnc5c(N)ncnc54)[C@H](O)[C@@H]3O)c2cc1C has a Kd of 0.015 µM (Nuclear receptor coactivator 3 (Homo sapiens, UniProt Q9Y6Q9); binding; lysate).
With Cc1ncsc1-c1ccc(CNC(=O)[C@@H]2C[C@H](O)CN2C(=O)[C@@H](NC(=O)C2(F)CC2)C(C)(C)C)c(OCCOc2ccc(CN3CCN(c4cc(-c5ccccc5O)nnc4N)CC3)cc2)c1 the Kd was > 10 µM (VHL; binding; SPR).
For CC1(C)Cc2c(-c3ccccc3)c(-c3ccc(Cl)cc3)c(CC(=O)NCC(=O)O)n2C1, the Kd was 2.1 µM (Prostaglandin E synthase (PTGES, Homo sapiens, UniProt O14684); binding; ITC).
Cc1ncsc1-c1ccc(CNC(=O)[C@@H]2C[C@H](O)CN2C(=O)[C@@H](NC(=O)C2(F)CC2)C(C)(C)C)c(OCCc2ccc(CN3CCN(c4cc(-c5ccccc5O)nnc4N)CC3)cc2)c1 gave a Kd of > 10 µM (VHL; binding; SPR).
The Kd of Nc1ncnc2c1ncn2[C@@H]1O[C@H](COP(=O)(O)O)[C@@H](OP(=O)(O)O)[C@H]1O is reported as 0.55 µM (Sulfotransferase 2A1 (SULT2A1, Homo sapiens, UniProt Q06520); binding; fluorescence).
